Bioassay records as filed in PubChem.
Shown are actives, neighbours in structure and some others; about 2.8% of the full set was active somewhere.
RBBP9 inh: human RBBP9 hydrolase inhibition; inhibition, % at 7.94 µM; O75884; 220,000 compounds, 0.2% hits; recombinant RBBP9, FP-Rh probe fluorescence polarization;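 active means inhibition above the campaign mean of all tested compounds plus 3 SD, cut at about 14% in these data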
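Material: RBBP9 protein. Amount: RBBP9 at 2.5 µM in dispensed solution, before mixing. Schedule: 30 min then 45 min, 25 °C. Medium: Tris buffer pH 8.0, NaCl, Pluronic. Measured by: fluorescence polarization. Measure: percent inhibition from mP, scaled between DMSO and no-protein wells. Replication: one well per compound.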
eIF4E-4G inh: inhibitors of eIF4E and eIF4G interaction in translation initiation. 220,000 compounds, 0.37% hits. AID 782. TR-FRET eIF4E-eIF4GI(517-606) binding, 2 h. P63073+Q04637. inhibition, % at 21.7 µM
Wee1 degr inh: inhibitors of human Wee1 degradation | P30291 | HeLa Luc-Wee1K328M stability, luciferase luminescence; 100% = proteasome inhibitor MG132 effect | reporter increase, % at 5 µM | 220,000 compounds, 1.2% hits;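 active means activation above the mean of all tested compounds plus 3 SD, set per screening run, cut at about 8.8% in these data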;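 further: cells exposed to compound for 20 h before luminescence read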
p47phox inh: blocks human p47phox regulatory protein of NADPH oxidases; P14598; p47phox/p22phox peptide binding, fluorescence polarization, 2 h; inhibition, % at 24.7 µM; 220,000 compounds, 0.53% hits
14-3-3 Bad inh: disrupts binding of bovine 14-3-3 zeta to phospho-Bad peptide | P63103 | TR-FRET 14-3-3zeta/Dy647-pBad peptide displacement, 1 h | inhibition, % at 21.7 µM | 220,000 compounds, 0.71% hits | AID 781;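 active means inhibition above about 70%, limit read from the data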
Wee1 degr conf: human Wee1 degradation inhibition, confirmation; shares compounds with Wee1 degr inh; HeLa Luc-Wee1K328M degradation, luminescence; vehicle 0%, proteasome-blocked wells 100%; activation, % at 5 µM; 1,100 compounds, 4% hits; in the data active means activation above about 8.9%
Hits are given with their value; i = inactive; nt = no result given; [ ] = remark or other dose.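 How the source made its calls, unless noted: active means inhibition above about 30% (limit read from the data); inactive means the rest.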

SMILES	RBBP9 inh	eIF4E-4G inh	Wee1 degr inh	p47phox inh	14-3-3 Bad inh	Wee1 degr conf
CC(C)C(c1nnnn1Cc1ccc(F)cc1)N1CCC(C(N)=O)CC1 (stereo unspecified)	i	i	i	i	i	nt
Cn1c2c(c(=O)c3ccccc31)CCC(C)(C)O2	i	i	11	i	i	i
COc1ccccc1OCC(=O)Nc1ccc(N2CCCCC2)cc1	i	i	11	i	i	i
CCOC(=O)c1ccc(-n2c(N)c(C(=O)NCC3CCCO3)sc2=S)cc1 (stereo unspecified)	i	i	i	i	i	nt
C/C(CC(=O)Nc1ccc2c(c1)OCO2)=N\NC(=O)c1ccccc1N	i	i	12	i	i	i
Cc1cccc(N2CC(O)(c3cccs3)[N+]3=C2CCCC3)c1 (stereo unspecified)	i	i	i	i	i	nt
O=C(Nc1ncc(Cc2ccccc2)s1)C1CCCO1 (stereo unspecified)	i	i	11	i	i	i
Cc1ccc[n+](CC(=O)Nc2cc(C(F)(F)F)ccc2N2CCOCC2)c1	i	i	i	i	i	nt
O=C(Nc1ccc(N2CCCCC2)cc1)c1ccc(F)cc1	i	i	11	i	i	i
CC(=O)Nc1ccccc1C(=O)C(=O)Nc1ccc(C)c(C)c1	i	i	i	i	i	nt
C=CCn1c(N)c(C(=O)Nc2ccccc2)c2nc3ccccc3nc21	i	nt	15	i	nt	i
COc1ccc2[nH]c(CN3CCN(C(C)C)C(CCO)C3)c(C)c2c1 (stereo unspecified)	i	i	20	i	i	i
O=S(=O)(NCCOCC(F)(F)C(F)F)c1ccc2oc3ccccc3c2c1	i	i	i	i	i	nt
CCC1CCc2c(n(C)c3ccccc3c2=O)O1 (stereo unspecified)	i	i	i	i	i	nt
COC(=O)C(Cc1c[nH]c2ccccc12)NC(C)=O (stereo unspecified)	i	i	11	i	i	i
NC(=O)C(=O)NCCCN1CCOCC1	i	i	i	i	i	nt
COc1ccc(C2(O)CC3CCC(C2)N3c2cc(C)nc(-c3ccccc3)n2)cc1 (stereo unspecified)	i	i	i	i	i	nt
CC1=NCCN1CCNC(=O)Nc1ccc(C(C)(C)C)cc1	i	i	15	i	i	i
N#Cc1ccc(-c2csc(NC3=NCCCCC3)n2)cc1	i	53[fluorescence artefact?]	15	i	i	i
OCCN(CCO)c1ncnc2c1sc1nc(N3CCOCC3)c3c(c12)CCCC3	i	i	14	i	i	i
CC(Sc1n[nH]c(N)n1)C(=O)Nc1cccc(S(=O)(=O)N2CCOCC2)c1 (stereo unspecified)	i	i	i	i	i	nt
CN(C)S(=O)(=O)c1cccc(NC(=O)CNCC2CCCCC2)c1	i	i	12	i	i	i
COc1ccc(NC(=O)Cn2nnc(-c3ccccc3NC(=O)c3cccs3)n2)cc1	i	i	i	i	i	nt
Cc1ccc(Cl)cc1-n1c(=O)cc(N2CCN(C(=O)c3ccco3)CC2)[nH]c1=O	i	i	14	i	i	i
COC(=O)c1ccc(C(=O)OC)c(NC(=S)N2CCN(c3ccccn3)CC2)c1	i	i	i	i	i	nt
SMILES	RBBP9 inh	eIF4E-4G inh	Wee1 degr inh	p47phox inh	14-3-3 Bad inh	Wee1 degr conf
C(=N\Nc1nc2ccccc2[nH]1)/c1ccc2c(c1)OCO2	i	i	12	i	i	i
O=C(NCc1ccc(F)cc1)c1ccccc1OCc1ccccc1	i	i	20	i	i	i
COC(=O)Cn1c(=O)c(C)nc2ccccc21	i	i	13	i	i	i
Cc1ccn2cc(CNS(=O)(=O)c3cccs3)nc2c1	i	i	13	i	i	i
C/C=C/c1ccc(OCC(=O)Nc2ccc(C(N)=O)cc2)c(OC)c1	i	i	i	i	i	nt
O=C(N/N=C/c1ccc(Cl)cc1)c1cc2c(s1)-c1ccccc1CC2	i	i	26	i	i	i
S=C(Nc1ccccc1)N1CCN(Cc2ccccc2)CC1	i	i	i	i	i	nt
CCN(CC)CC(=O)Nc1cccc2c1C(=O)c1ccccc1C2=O	i	i	i	i	i	nt
